The source of these data is ChEMBL document CHEMBL4513216, “Probing the Open Global Health Chemical Diversity Library for Multistage-Active Starting Points for Next-Generation Antimalarials” (ACS Infect Dis, 2020).

A short description of the data set: Toxicity liver stage against HepG2, at 10uM. The data set is classed as cell-based. Details: test concentration 10 uM, cell line HepG2-A16-CD81EGFP. The note with it: human, HepG2-A16-CD81EGFP cells; read-out: INHIBITION
The method in brief:
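Uninfected HepG2-A16-CD81EGFP cells, 3 × 10^3 per well, 1536-well, plated on prespotted compound at 10 μM final, parasite-free screening media added to match infected plates; puromycin 10 μM positive, DMSO 0.5% negative; run in parallel with 48 h PbLuc assay at 37 °C, 5% CO2; viability by CellTiter-Glo luminescence, normalized to controls.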

`CCOCC(=O)N1CCc2c(CN(C)C)nn(C(C)C)c2C1`: the cytotoxicity at 10 µM was -2.63%. Next, `Cc1csc(CNC(=O)N(C)Cc2ccncc2)n1`: -10.8%; `CCc1ccc(C(C)NC(=O)N2CCC(n3cncn3)CC2)cc1` (stereo not drawn): -8.18%. Next, `CO[C@H]1CN(C(=O)c2nc(-c3ccccc3)[nH]c2C)CC[C@H]1N`: 11.5%; `O=C(c1ccccc1)N1Cc2nccn2CC(Cn2ncccc2=O)C1` (stereo not drawn): 10.4%. Regarding `Cc1ccccc1N1CCN(C(=O)CSc2ccncc2)CC1=O`, the cytotoxicity at 10 µM was 6.71%. Next, `CCc1noc(CN2CCN(C(=O)c3ccccn3)CC2)n1`: -0.775%; `Cc1c(S(=O)(=O)N2CCOCC2)cc2c(C)cc(=O)n3c2c1CCC3`: 3.36%; `CC1(C(=O)N2CCOCC2)CNCCO1` (stereo not drawn): 1.2%. Next, `Cc1ccccc1CNC(=O)N1C[C@@H]2C[C@H](C(=O)N3CCCC3)[C@H](C1)O2`: 5.68%; `CCn1nc(C)c2nc(C)nc(NC3CCCC3)c21`: 9.12%.

As for `CNC(=O)CN(C)c1nc(-c2ccc(C(N)=O)cc2)nc2c1CCNC2`, the cytotoxicity at 10 µM was 3.62%. Next, `COc1cccc(CCC2CCCCN2)c1` (stereo not drawn): -1.73%; `Cc1ccc(Cl)cc1NS(=O)(=O)c1cc(C(N)=O)n(C)c1`: 3.8%. For `CCOc1ncnc2c1CCN(C(=O)CN(C)C)CC2`, the cytotoxicity at 10 µM was -5.12%. With `COc1ccc(C(=O)NS(=O)(=O)c2cncc(Br)c2)cc1`, the cytotoxicity at 10 µM is -1.91%.

Regarding `COCCN(Cc1ccc(F)cc1C#N)CC(F)(F)F`, the cytotoxicity at 10 µM was -3.02%. Turning to `CN(Cc1ccc(C(=O)NCC2COCCO2)c(=O)[nH]1)CC(C)(C)C` (stereo not drawn), the cytotoxicity at 10 µM is 3.21%.

Take `Cc1ccc(N(CC(=O)NCc2nnc3n2CCC3)S(C)(=O)=O)cc1`: the cytotoxicity at 10 µM is -4.66%. Turning to `CN(CCn1nc2ccccn2c1=O)CC(=O)NC1CC1`, the cytotoxicity at 10 µM stood at 3.2%. Next, `Cc1cccc2cc(CN3CCCN4CCC[C@H]4C3)c(=O)[nH]c12`: 2.67%; `O=C(O)C1(Cc2ccc(F)cc2F)CCCN(Cc2ccncc2)C1` (stereo not drawn): -2.74%. `CN(C)CCNC(=O)Cn1cnc2cc(NC(=O)C3CC3)ccc21`: the cytotoxicity at 10 µM was -14.3%.

Turning to `CCN1CCC(NC(=O)CN2CCCC2Cn2nc(C)cc2C)CC1` (stereo not drawn), the cytotoxicity at 10 µM was -6.83%. Regarding `Cc1ncsc1CCC(=O)NCc1csc(N2CCCC2)n1`, the cytotoxicity at 10 µM is -2.56%. Next, `Cc1cnn(CC2CCCN2C(=O)c2sccc2C#N)c1` (stereo not drawn): 12.3%; `O=C(NCc1nnc2n1CCCC2)N(Cc1ccccc1F)C1CC1`: -9.29%; `N#Cc1ccccc1C(=O)N1CCC2(CC(=O)NC2=O)C1` (stereo not drawn): -19.6%. Next, `CCN(CC)Cc1ccc(C(=O)NC2CCc3cc(F)ccc32)o1` (stereo not drawn): -9.03%; `CCOC(=O)NCCC(=O)NC(C)(C)c1ccc2c(c1)OCCO2`: -0.418%. Next, `CC(C)C(=O)NS(=O)(=O)c1ccc(C#N)cc1C(F)(F)F`: -12.3%. For `CCc1nc(C2CCCN2CCCc2nc3ccccc3o2)no1` (stereo not drawn), the cytotoxicity at 10 µM is -7.92%. `O=C(c1ccc(-n2ccnc2)nn1)N1CCCC1CCc1ccccc1` (stereo not drawn): the cytotoxicity at 10 µM came to 8.57%. Next, `O=C(NC1CC1)c1ccn(COc2c(Cl)cccc2Cl)n1`: 7.36%; `CN(C)C(=O)Cc1ccccc1NCc1cccc(F)c1F`: 9.03%. As for `CC(C)NC(=O)CCN1CCCC1c1cccc2c1OCCO2` (stereo not drawn), the cytotoxicity at 10 µM came out at 0.354%. Next, `CN(Cc1ccc2c(c1)OCCO2)Cc1nc2c(cnn2C)c(=O)[nH]1`: -4.45%; `Cc1nnsc1C(=O)N1CC[C@H](c2ccccc2)[C@@H]2[C@H]1CCCCN2C`: -17.6%. In the case of `COc1cc(N2CCn3cc(CNc4ccccn4)nc3C2)ncn1`, the cytotoxicity at 10 µM is 13.1%. Next, `Cc1cnn(CC2CCCCN2Cc2cnc(C)s2)c1` (stereo not drawn): -11.3%; `Cc1cc(C)c(Cn2cncn2)cc1CN1CC[C@@H]2CC[C@H](C1)N2`: -3.96%; `Cn1ncc2cnn(CC(O)COCc3ccccc3Cl)c2c1=O` (stereo not drawn): 3.8%.

As for `Cc1nn(C(C)C)c(C)c1CN1CCN(C2CCCCC2)C(=O)C1`, the cytotoxicity at 10 µM came out at 6.63%. Next, `CCN1CCN(c2ccccc2NC(=O)N(C)C2CCSC2)CC1` (stereo not drawn): -56.7%; `CCCS(=O)(=O)NCCn1ccc(-c2cccs2)n1`: 5.55%. As for `CCc1noc(C2CCCCN2C(=O)c2nnc3ccccc3n2)n1` (stereo not drawn), the cytotoxicity at 10 µM worked out at 0.795%. Next, `CCOc1cccc(COC(=O)c2cc(C)on2)n1`: -5.08%; `CCNC(=O)Cc1ccc(NC(=O)NC(CC)CC)cc1`: -6.93%; `CCOCC1CN(C(=O)c2cscn2)Cc2nnn(CC3CC3)c21` (stereo not drawn): 1.9%. Next, `Cc1ccc2nc(CN3CCCCC3C(=O)N3CCOCC3)cn2c1` (stereo not drawn): 3.13%; `OCCN1CCN(Cc2coc(-c3ccccc3Cl)n2)CC1`: -7.57%; `CN(C)C(=O)N1CC2(CCN(CC3CC3)CC2)c2cc(F)ccc21`: -1.54%. Next, `O=C1NCCCc2[nH]c(Cc3cccc(Cl)c3)nc21`: 13%; `N#Cc1cc(F)ccc1CN1CCCCC1Cn1cccn1` (stereo not drawn): -2.93%; `Cc1ccc2nc(C3CCCN3Cc3cccc(CCN)c3)[nH]c2c1` (stereo not drawn): -7.01%. Consider `Cn1ncc2c1NC(=O)CC2c1c(F)cccc1Cl` (stereo not drawn), for which the cytotoxicity at 10 µM amounted to 46.1%. Consider `Cc1noc(C)c1CN1CCC2(CC1)CC(Oc1cccnc1)C2`, for which the cytotoxicity at 10 µM was found to be 23.2%. Next, `CCc1nccn1CCNC1CCN(c2nc3ccc(Cl)cc3s2)CC1`: 28.8%; `Cn1cc(S(=O)(=O)NCc2ccc(F)cc2)cn1`: 1.25%; `Cc1cn(Cc2ccc(F)cc2)nc1N`: -8.99%. As to `NC(=O)CC1CC2(CCNCC2)c2cc(F)ccc21` (stereo not drawn), the cytotoxicity at 10 µM is -107%.

With `Cc1cccc(-c2nc(C)nn2CN2CCN(c3ncccn3)CC2)c1`, the cytotoxicity at 10 µM is -6.45%. Next, `COc1nc(C)cc(C)c1CNC(=O)N(C)Cc1cnn(C)c1`: -4.64%. Consider `CC(SCc1ccc(Br)c2cccnc12)C(N)=O` (stereo not drawn), for which the cytotoxicity at 10 µM worked out at 1.67%. Next, `Cc1ccc(CNc2cc3c(cc2Cl)NC(=O)CO3)cc1C`: 0.651%; `COc1ccc2cc(-c3n[nH]cc3CN3CCSCC3)ccc2c1`: 2.22%. Take `COc1ccc(CN2C[C@@H]3OCC(=O)N(CC(N)=O)[C@@H]3C2)cc1`: the cytotoxicity at 10 µM was -4.54%. Next, `CC(C)c1nc(N2CC(N3CCCCC3C)C2)c2cnn(C)c2n1` (stereo not drawn): -15.5%; `COc1nn(C)c2c1CCCN(C(=O)c1cccs1)C2`: 8.36%.

Take `CCC(C(=O)NCc1ccccn1)N(c1cccc(C)c1)S(C)(=O)=O` (stereo not drawn): the cytotoxicity at 10 µM was found to be 0.383%. For the compound `Cc1ccc(N2CC[C@@H]3[C@@H]2CCN3C(=O)Cc2ccccc2)nn1`, the cytotoxicity at 10 µM was -93.1%.

On to `COCC(=O)N(CCC(=O)OC)CC1CCCO1` (stereo not drawn), for which the cytotoxicity at 10 µM is 1.74%. For `CC(=O)Nc1ncc(S(=O)(=O)N2CCOCC2)s1`, the cytotoxicity at 10 µM stood at 4.81%. In the case of `O=C(CCn1ccc(=O)[nH]c1=O)N1CCC(Oc2ncccc2Cl)CC1`, the cytotoxicity at 10 µM came to 1.71%. Turning to `CC(C)N(C)Cc1cnc2n1CCN(C(=O)NC1CCCC1)C2`, the cytotoxicity at 10 µM is 4.14%. Next, `CC(C)[C@@H]1CN(C(=O)CCc2ccc(F)cc2)C[C@H]1C(=O)O`: -3.97%; `O=C(c1cccnc1O)N1CCCN(c2cccnn2)CC1`: 6.82%; `CCn1c(CN(C)C(=O)c2ccc(O)nc2)nc2ccccc21`: 10.2%. Next, `O=C(NCCCN1CCOCC1)c1ccc(Cl)cc1Cl`: -3.64%.

Consider `COc1cc(CCC(=O)NC2CCCN(C)C2)ccc1OCC(F)(F)F` (stereo not drawn), for which the cytotoxicity at 10 µM is -4.54%.

Regarding `CC(C)N1CCC(CC(=O)NC(C(=O)O)c2ccc(F)cc2)CC1` (stereo not drawn), the cytotoxicity at 10 µM is 0.0453%.

With `Cc1cc(CN2CCN(C(=O)NCc3ccc(C)s3)CC2)no1`, the cytotoxicity at 10 µM is -2.84%. As for `COc1ccc2c(c1)OCC(Cc1ccc(CN)cn1)C2` (stereo not drawn), the cytotoxicity at 10 µM was -1.84%. For the compound `Cn1cc(CN2CCc3c(nc(-c4ccccn4)[nH]c3=O)C2)cn1`, the cytotoxicity at 10 µM is -5.05%. As to `Cc1cn2c(n1)CCC(NS(=O)(=O)c1cc(C)sc1C)C2` (stereo not drawn), the cytotoxicity at 10 µM amounted to 2.74%. Next, `CCc1cccc(C)c1NC(=O)c1ccccc1N(C)S(C)(=O)=O`: 17.8%. Next, `CN(C)C(=O)N1CCN(CCCOc2ccccc2)[C@H]2CS(=O)(=O)C[C@H]21`: 0.666%. Next, `O=C(C1CC1)N1Cc2[nH]nc(COCc3cccnc3)c2C1`: 0.997%. On to `COCCN1CCC2(CC1)CC(NC(=O)COC)c1ccccc1O2` (stereo not drawn), for which the cytotoxicity at 10 µM was -8.43%. As for `Cc1oc(CN(C)C(=O)c2ccc(Br)cc2)cc1C(=O)O`, the cytotoxicity at 10 µM came out at 5.5%. On to `COC(=O)C(NC(=O)c1cc(C)ccc1C)c1cccnc1` (stereo not drawn), for which the cytotoxicity at 10 µM is -39.7%. With `Cc1nc(N2CCC(C(O)c3nccn3C)CC2)c2cccnc2n1` (stereo not drawn), the cytotoxicity at 10 µM was 1.46%.

In the case of `CC(C)(C)c1ccc(CN2C[C@H]3CC(O)C[C@H]3C2)c(OCC(N)=O)c1` (stereo partly drawn), the cytotoxicity at 10 µM worked out at 2.71%.

Consider `CC(NC(=O)C1CCN(C(C)C)CC1)c1nncn1C1CCCC1` (stereo not drawn), for which the cytotoxicity at 10 µM is -6.93%. On to `CC(C)CC(=O)N1CC(=O)c2sc(NC3CCCCC3)nc2C1`, for which the cytotoxicity at 10 µM is -7%. Next, `Cc1cnn(CCNCC(O)COc2ccc(C#N)cc2)c1` (stereo not drawn): -11.9%; `CCn1nc(-c2ccccc2F)ccc1=O`: 12.9%.

In the case of `COc1ccc(Cl)cc1CS(=O)(=O)CC(=O)NC(C)CCC(C)C` (stereo not drawn), the cytotoxicity at 10 µM was determined as 11%.
